In ChEMBL document CHEMBL1129371, “Bis tertiary amide inhibitors of the HIV-1 protease generated via protein structure-based iterative design” (J Med Chem, 1996):

Legend:
[1] = test system: Human immunodeficiency virus 1; experiment: (§1) Effective dose against inhibition of HIV-1 protease in CEM cells; type: functional; conditions: Human immunodeficiency virus 1, CCRF-CEM; read-out: ED50 (the source's name)
Procedure, shortened: (§2)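 HIV-1-induced killing of CEM-SS cells; cell viability read by MTT tetrazolium metabolism. ED50 = concentration giving 50% inhibition of HIV-1-induced cell death. Run at Southern Research Institute.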

[2] = target: T1, Human immunodeficiency virus type 1 protease (Human immunodeficiency virus 1, UniProt Q72874); experiment: Binding affinity against HIV-1 protease
CCRF-CEM = experiment: Antiviral activity againsy HIV-1 in CEM cells; type: functional; conditions: Homo sapiens, read-out: ED50 (the source's name); procedure, shortened: as §2
[3] = target: T1, Human immunodeficiency virus type 1 protease; experiment: Compound was tested for binding affinity against HIV protease
[4] = Toxic concentration at which 50% of CEM-SS cells were viable (uninfected with virus) as determined by metabolism of MTT in(uM).; type: toxicity, cell-based; conditions: human, read-out: TC50 (the source's name)
Procedure, shortened: (§3)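 Uninfected CEM-SS cells; viability read by MTT metabolism. TC50 = concentration giving 50% reduction in number of viable cells; reported in μM.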

[5] = Pharmacokinetic parameter Cmax determined after oral administration of 50 mg/kg to rat; type: ADME, organism-based; parameters: dose 50 mg/kg, route oral; conditions: in vivo
[6] = Pharmacokinetic parameter Cmax determined after intravenous administration of 50 mg/kg to rat; type: ADME, organism-based; parameters: dose 50 mg/kg, route intravenous; conditions: in vivo
[7] = Maximal concentration in monkey plasma after 25 mg/kg oral dose; type: ADME, organism-based; parameters: dose 25 mg/kg, route oral; conditions: simiiformes
[8] = Fraction of compound bio available orally in rat at dosage 50(mg/kg) by po administration; type: ADME, organism-based; conditions: in vivo
[9] = Pharmacokinetic parameter half life determined after intravenous administration of 50 mg/kg to rat; type: ADME, organism-based; parameters: dose 50 mg/kg, route intravenous; conditions: in vivo
[10] = Pharmacokinetic parameter Cmax determined after oral administration of 15 mg/kg to dog; conditions: in vivo
[11] = Pharmacokinetic parameter half life determined after oral administration of 15 mg/kg to dog; type: ADME, organism-based, Canis lupus familiaris; parameters: dose 15 mg/kg, route oral; conditions: in vivo
Rattus norvegicus [12] = experiment: Fraction of compound bio available orally in rat at dosage 50(mg/kg) by po administration.; conditions: in vivo
[13] = Pharmacokinetic parameter Cmax determined after intravenous administration of 60 mg/kg to rat; type: ADME, organism-based; parameters: dose 60 mg/kg, route intravenous; conditions: in vivo
[14] = Pharmacokinetic parameter half life determined after intravenous administration of 60 mg/kg to rat; type: ADME, organism-based; parameters: dose 60 mg/kg, route intravenous; conditions: in vivo
[15] = Pharmacokinetic parameter Cmax determined after intravenous administration of 25 mg/kg to monkey; type: ADME, organism-based; parameters: dose 25 mg/kg, route intravenous; conditions: simiiformes, in vivo
[16] = Oral bioavailability in rat (dose 50 mg/kg); type: ADME, organism-based; conditions: in vivo
[17] = Pharmacokinetic parameter half life determined after peroral administration of 30 mg/kg abd antacid (CaCO3 dosed orally 10 min prior to and 60 min postdosing) to dog; conditions: in vivo, po
[18] = Fraction of compound bio available orally in dog at dosage 15(mg/kg) by po administration.; type: ADME, organism-based, Canis lupus familiaris; conditions: in vivo
[19] = Pharmacokinetic parameter Cmax determined after oral administration of 30 mg/kg abd antacid (CaCO3 dosed orally 10 min prior to and 60 min postdosing) to dog; conditions: in vivo
[20] = Pharmacokinetic parameter half life determined after intravenous administration of 25 mg/kg to monkey; type: ADME, organism-based; parameters: dose 25 mg/kg, route intravenous; conditions: simiiformes, in vivo
[21] = Pharmacokinetic parameter half life determined after intravenous administration of 15 mg/kg to dog; type: ADME, organism-based, Canis lupus familiaris; parameters: dose 15 mg/kg, route intravenous; conditions: in vivo
[22] = Fraction of compound bio available orally in monkey at dosage 25(mg/kg) by po administration.; conditions: primates, in vivo
[23] = Pharmacokinetic parameter Cmax determined after peroral administration of 25 mg/kg to monkey; type: ADME, organism-based; parameters: dose 25 mg/kg, route oral; conditions: simiiformes, in vivo, po
[24] = Fraction of compound bio available orally in dog at dosage 30(mg/kg) by po administration.; type: ADME, organism-based, Canis lupus familiaris; conditions: in vivo
[25] = Pharmacokinetic parameter half life determined after peroral administration of 25 mg/kg to monkey; type: ADME, organism-based; parameters: dose 25 mg/kg, route oral; conditions: simiiformes, in vivo, po
[26] = Pharmacokinetic parameter Cmax determined after peroral administration of 50 mg/kg to rat; type: ADME, organism-based; parameters: dose 50 mg/kg, route oral; conditions: in vivo, po
[27] = Pharmacokinetic parameter Cmax determined after oral administration of 30 mg/kg to dog; conditions: in vivo
[28] = Toxic concentration at which 50% of CEM-SS cells were viable (uninfected with virus) as determined by metabolism of MTT; type: toxicity, cell-based; conditions: human, read-out: TC50 (the source's name); procedure, shortened: as §3
[29] = Pharmacokinetic parameter half life determined after peroral administration of 15 mg/kg to dog; conditions: in vivo, po
[30] = Pharmacokinetic parameter Cmax determined after peroral administration of 15 mg/kg to dog; conditions: in vivo, po
[31] = Pharmacokinetic parameter Cmax determined after peroral administration of 25 mg/kg to monkey; No levels; type: ADME, organism-based; parameters: dose 25 mg/kg, route oral; conditions: simiiformes, in vivo, po
[32] = Pharmacokinetic parameter Cmax determined after peroral administration of 15 mg/kg to dog; type: ADME, organism-based, Canis lupus familiaris; parameters: dose 15 mg/kg, route oral; conditions: in vivo, po
Rattus norvegicus [33] = experiment: Pharmacokinetic parameter Cmax determined after oral administration of 50 mg/kg to rat; No levels; type: ADME, organism-based; parameters: dose 50 mg/kg, route oral; conditions: in vivo
CEM-SS = experiment: as §1; type: functional; conditions: Homo sapiens, read-out: ED50 (the source's name); procedure, shortened: as §2
[34] = Toxic concentration at which 50% of CEM-SS cells were viable (uninfected with virus) as determined by metabolism of MTT in(uM); type: toxicity, cell-based; conditions: human, read-out: TC50 (the source's name); procedure, shortened: as §3

CCC1(N(CCO)C(=O)c2ccccc2CCC(O)Cc2ccc(C)cc2C(=O)N(CCO)C(C)(C)C2CCOCC2)CCCC1 (configuration not stated)
EC50 [1]: 1110 nM | Ki [2]: 35 nM

CCN(C(=O)c1ccccc1CC(O)CCc1ccccc1C(=O)N(CCO)C1(CC)CCCC1)C(C)(C)c1ccccc1 (configuration not stated)
EC50 [1]: 1700 nM | Ki [2]: 51 nM

CCC1(N(CCO)C(=O)c2ccccc2CCC(O)Cc2ccc(C)cc2C(=O)N(CC2COC(C)(C)OC2)C(C)(C)c2ccccc2)CCCC1 (configuration not stated)
EC50 (CCRF-CEM): 590 nM | Ki [3]: 4 nM

CC(C)(C)NC(=O)c1ccccc1CCC(O)Cc1ccccc1C(=O)NC(C)(C)C (configuration not stated)
Ki [2]: 20000 nM

CC(C)(C)N(CCO)C(=O)c1ccccc1CCC(O)Cc1ccccc1C(=O)N(CCO)C(C)(C)C (configuration not stated)
EC50 [1]: 36000 nM | CC50 [4]: > 150000 nM

Cc1ccc(CC(O)CCc2ccccc2C(=O)N(CCO)C(C)(C)c2ccccc2)c(C(=O)N(CCO)C(C)(C)c2ccccc2)c1 (configuration not stated)
Cmax [5]: 1200 ng/mL | Cmax [6]: 88900 ng/mL | EC50 [1]: 810 nM | Cmax [7]: 860 ng/mL | bioavailability [8]: 34% | half-life [9]: 0.5 h | Ki [2]: 18 nM | Cmax [10]: 390 ng/mL | half-life [11]: 2.07 h

CCC1(N(CCO)C(=O)c2ccccc2CCC(O)Cc2ccc(C)cc2C(=O)N(CCO)C2(c3ccccc3)CCCC2)CCCC1 (configuration not stated)
EC50 [1]: 790 nM | Ki [2]: 0.4 nM

CC(C)(C)N(CCO)C(=O)c1ccccc1CCC(O)Cc1ccccc1C(=O)N(CCO)C(C)(C)c1ccccc1 (configuration not stated)
EC50 [1]: 3400 nM | Ki [2]: 90 nM | CC50 [4]: > 150000 nM

CCC1(N(CCO)C(=O)c2ccccc2CCC(O)Cc2ccc(C)cc2C(=O)N(CCO)C(C)(C)c2ccc(OCc3cccnc3)cc2)CCCC1 (configuration not stated)
Cmax [5]: 860 ng/mL | bioavailability (Rattus norvegicus [12]): 5% | EC50 [1]: 650 nM | Ki [2]: 2 nM | Cmax [13]: 87200 ng/mL | half-life [14]: 1 h

CCC1(N(CCO)C(=O)c2ccccc2CCC(O)Cc2ccc(C)cc2C(=O)N(CCO)C(C)(C)c2ccccc2)CCCC1 (configuration not stated)
Cmax [15]: 18300 ng/mL | Cmax [6]: 88400 ng/mL | EC50 [1]: 780 nM | bioavailability [16]: 39% | half-life [17]: 0.52 h | bioavailability [18]: 3% | Cmax [19]: 3260 ng/mL | half-life [20]: 1.08 h | half-life [9]: 1.3 h | half-life [21]: 0.24 h | Ki [2]: 8 nM | bioavailability [22]: 32% | Cmax [23]: 1910 ng/mL | bioavailability [24]: 33% | half-life [25]: 1.07 h | Cmax [26]: 2780 ng/mL | CC50 [4]: 103000 nM | Cmax [27]: 690 ng/mL

Cc1ccc(CC(O)CCc2ccccc2C(=O)N(CCO)C(C)(C)C)c(C(=O)N(CCO)C(C)(C)c2ccccc2)c1 (configuration not stated)
EC50 [1]: 4200 nM | Ki [2]: 63 nM

CC(C)(C)NC(=O)c1ccccc1C[C@@H](O)[C@H](Cc1ccccc1)NC(=O)[C@H](CC(N)=O)NC(=O)c1cnc2ccccc2c1
EC50 [1]: 20 nM | CC50 [28]: 122000 nM

CC(C)(C)N(CCO)C(=O)c1ccccc1CCC(O)Cc1ccccc1C(=O)N(CCO)C(C)(C)c1ccc2ccccc2c1 (configuration not stated)
EC50 [1]: 7200 nM | Ki [2]: 145 nM

CCC1(N(CCO)C(=O)c2ccccc2CCC(O)Cc2ccc(C)cc2C(=O)N(CC(CO)CO)C(C)(C)c2ccccc2)CCCC1 (configuration not stated)
Cmax [5]: 1160 ng/mL | Cmax [6]: 52200 ng/mL | EC50 [1]: 950 nM | bioavailability [16]: 7% | half-life [9]: 1 h | half-life [29]: 0.34 h | Ki [2]: 10 nM | Cmax [23]: 810 ng/mL | Cmax [30]: 1170 ng/mL

CC(C)(C)N(CCO)C(=O)c1ccccc1CCC(O)Cc1ccccc1C(=O)N(CCO)C(C)(C)Cc1ccccc1 (configuration not stated)
Ki [2]: 1300 nM

CCC1(N(CCO)C(=O)c2ccccc2CCC(O)Cc2ccc(Cl)cc2C(=O)N(CCO)C(C)(C)c2ccccc2)CCCC1 (configuration not stated)
Cmax [5]: 1400 ng/mL | Cmax [6]: 111000 ng/mL | EC50 [1]: 720 nM | Cmax [31]: No levels | bioavailability [16]: 31% | half-life [9]: 1.7 h | Ki [2]: 2 nM | Cmax [32]: 590 ng/mL | CC50 [4]: 97000 nM

CCC1(N(CCO)C(=O)c2ccccc2CCC(O)Cc2ccc(C)cc2C(=O)N(CCO)C(C)(C)c2ccc(O)cc2)CCCC1 (configuration not stated)
Cmax [6]: 41300 ng/mL | EC50 [1]: 880 nM | bioavailability [16]: 0% | half-life [9]: 1.4 h | Ki [2]: 6 nM | Cmax (Rattus norvegicus [33]): No levels

CC(C)(C)N(CCO)C(=O)c1ccccc1CC(O)CSc1ccccc1C(=O)N(CCO)C(C)(C)C (configuration not stated)
Ki [2]: 18000 nM

CC(C)(C)NC(=O)[C@@H]1C[C@@H]2CCCC[C@@H]2CN1C[C@@H](O)[C@H](Cc1ccccc1)NC(=O)[C@H](CC(N)=O)NC(=O)c1cnc2ccccc2c1
EC50 (CEM-SS): 2 nM | Ki [3]: 0.9 nM | CC50 [28]: > 10000 nM

Cc1ccc(CCC(O)Cc2ccccc2C(=O)N(CCO)C(C)(C)c2ccccc2)c(C(=O)N(CCO)C(C)(C)C)c1 (configuration not stated)
EC50 [1]: 4900 nM | Ki [2]: 150 nM

CC(C)(C)NC(=O)c1ccccc1SCC(O)Cc1ccccc1C(=O)N(CCO)C(C)(C)C (configuration not stated)
Ki [2]: 34000 nM

CCC1(N(CCO)C(=O)c2ccccc2CCC(O)Cc2ccc(C)cc2C(=O)N(CCO)C(C)(C)c2ccc(OCCN3CCOCC3)cc2)CCCC1 (configuration not stated)
EC50 [1]: 840 nM | Ki [2]: 9 nM

CC(C)(c1ccccc1)N(CCO)C(=O)c1ccccc1CCC(O)Cc1ccccc1C(=O)N(CCO)C(C)(C)c1ccccc1 (configuration not stated)
EC50 [1]: 2200 nM | Ki [2]: 21 nM | CC50 [34]: 122000 nM

CCCC(CC)(CC)N(CCO)C(=O)c1cc(C)ccc1CC(O)CCc1ccccc1C(=O)N(CCO)C1(CC)CCCC1 (configuration not stated)
EC50 [1]: 1370 nM | Ki [2]: 6 nM

CCC1(N(CCO)C(=O)c2ccccc2CCC(O)Cc2ccc(C)cc2C(=O)N(CCC(O)CO)C(C)(C)c2ccccc2)CCCC1 (configuration not stated)
Cmax [5]: 840 ng/mL | Cmax [6]: 111000 ng/mL | EC50 [1]: 860 nM | bioavailability [16]: 2% | half-life [9]: 1.3 h | Ki [2]: 10 nM

CCCC(CC)(CC)N(CCO)C(=O)c1ccccc1CC(O)CCc1ccccc1C(=O)N(CCO)C(C)(C)C (configuration not stated)
EC50 [1]: 3700 nM | Ki [2]: 110 nM

CC(C)(C)N(CCO)C(=O)c1ccccc1CCC(O)Cc1ccccc1C(=O)N(CCO)[C@@]12CCCC[C@@H]1CCC2 (relative stereo)
EC50 [1]: 7600 nM | Ki [2]: 64 nM
